Calls of active or inactive are those of the source. The rule behind the calls is not given here.
Experiments:
BXPC-3 [1] = assay: Cytotoxicity against human BxPC3 cells by MTT assay; type: functional, cell-based
BXPC-3 [2] = assay: Inhibition of AKT phosphorylation at serine 473 residue in human BxPC3 cells at 10 uM after 4 hrs by ELISA; type: cell-based
Method in brief: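 BxPC3 cells kept in DMEM with 10% heat-inactivated FBS and 4.5 g/L glucose under 5% CO2, mycoplasma-free. Compound made fresh as a 10 mM DMSO stock and dosed at 10 μM final into the medium for 4 h. Equal amounts of lysate run on an MSD pSer473-AKT/total AKT plate; read-out is the pAKT/AKT ratio.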

In the case of CC(=O)Nc1ccc(S(=O)(=O)Nc2nncs2)cc1, the IC50 (BXPC-3 [1]) is reported as > 300 µM.

CCCCCCCCCC(=O)Nc1ccc(S(=O)(=O)Nc2nnc(C(C)(C)C)s2)cc1 was tested, and the IC50 (BXPC-3 [1]) was > 300 µM.

CCOC(=O)Cc1nnc(NS(=O)(=O)c2ccc(NC(C)=O)cc2)s1 gave an IC50 (BXPC-3 [1]) of 176 µM.

For CC(=O)Nc1ccc(S(=O)(=O)Nc2nnc(CO)s2)cc1, the IC50 (BXPC-3 [1]) was > 300 µM.

In the case of CCCCCCc1ccc(S(=O)(=O)Nc2nncs2)cc1, the IC50 (BXPC-3 [1]) is reported as 266 µM.

With CC(C)(C)c1nnc(NS(=O)(=O)c2ccc(N)cc2)s1 [GLYBUTHIAZOL] the IC50 (BXPC-3 [1]) was > 300 µM.

Nc1ccc(S(=O)(=O)Nc2nnc(CC(=O)O)s2)cc1 was tested, and the IC50 (BXPC-3 [1]) was > 300 µM.

For CC(=O)Nc1ccc(S(=O)(=O)Nc2nnc(S(N)(=O)=O)s2)cc1, the IC50 (BXPC-3 [1]) was > 300 µM.

In the case of CC(=O)Nc1ccc(S(=O)(=O)Nc2nnc(C(C)(C)C)s2)cc1, the IC50 (BXPC-3 [1]) is reported as > 300 µM.

In the case of Nc1ccc(S(=O)(=O)Nc2nnc(S(N)(=O)=O)s2)cc1, the IC50 (BXPC-3 [1]) is reported as > 300 µM.

With CCCCCCCCCC(=O)Nc1ccc(S(=O)(=O)Nc2nnc(S(N)(=O)=O)s2)cc1 the IC50 (BXPC-3 [1]) was > 300 µM.

With CC(=O)Nc1ccc(S(=O)(=O)Nc2nnc(CC(=O)O)s2)cc1 the IC50 (BXPC-3 [1]) was > 300 µM.

Nc1ccc(S(=O)(=O)Nc2nnc(CO)s2)cc1 was tested, and the IC50 (BXPC-3 [1]) was > 300 µM.

In the case of CCCCc1ccc(S(=O)(=O)Nc2nncs2)cc1, the IC50 (BXPC-3 [1]) is reported as > 300 µM.

CCCCCCCCCCCCc1ccc(S(=O)(=O)Nc2nnc(C)s2)cc1 was tested, and the IC50 (BXPC-3 [1]) was 51 µM.

CCCCCCCCCC(=O)Nc1ccc(S(=O)(=O)Nc2nnc(C)s2)cc1 showed an IC50 (BXPC-3 [1]) of 149 µM.

Compound CCCCCCCCCC(=O)Nc1ccc(S(=O)(=O)Nc2nnc(CC(=O)OCC)s2)cc1 has an IC50 (BXPC-3 [1]) of 170 µM.

With CCc1nnc(NS(=O)(=O)c2ccc(NC(C)=O)cc2)s1 the IC50 (BXPC-3 [1]) was > 300 µM.

CCCCCCCCCC(=O)Nc1ccc(S(=O)(=O)Nc2nnc(C(=O)OCC)s2)cc1 showed an IC50 (BXPC-3 [1]) of 117 µM.

With CCc1nnc(NS(=O)(=O)c2ccc(N)cc2)s1 [SULFAETHIDOLE] the IC50 (BXPC-3 [1]) was > 300 µM.

For O=S(=O)(Nc1nncs1)c1ccc(-c2ccccc2)cc1, the IC50 (BXPC-3 [1]) was > 300 µM.

With COCCOCCOCC(=O)Nc1ccc(S(=O)(=O)Nc2nncs2)cc1 the IC50 (BXPC-3 [1]) was > 300 µM.

In the case of O=S(=O)(Nc1nnc(CO)s1)c1ccc(-c2ccccc2)cc1, the IC50 (BXPC-3 [1]) is reported as > 300 µM.

Nc1ccc(S(=O)(=O)Nc2nncs2)cc1 was tested, and the IC50 (BXPC-3 [1]) was > 300 µM.

CCCCCCCCCC(=O)Nc1ccc(S(=O)(=O)Nc2nncs2)cc1 gave an IC50 (BXPC-3 [1]) of 180 µM.

For CCCCCCCCCCCCc1ccccc1S(=O)(=O)Nc1nncs1, the IC50 (BXPC-3 [1]) was 74 µM and the inhibition (BXPC-3 [2]) was “inactive”.

CCOC(=O)c1nnc(NS(=O)(=O)c2ccc(NC(C)=O)cc2)s1 was tested, and the IC50 (BXPC-3 [1]) was > 300 µM.

In the case of CCCCCCCCCC(=O)Nc1ccc(S(=O)(=O)Nc2nnc(CO)s2)cc1, the IC50 (BXPC-3 [1]) is reported as 189 µM.

CCCCCCCCCCCCc1ccc(S(=O)(=O)Nc2ccccc2)cc1 was tested, and the IC50 (BXPC-3 [1]) was 38 µM and the inhibition (BXPC-3 [2]) was “inactive”.

CCCCCCCCCCCCc1ccc(S(=O)(=O)Nc2nnc(CC(=O)O)s2)cc1 gave an IC50 (BXPC-3 [1]) of 117 µM.

In the case of CCCCCCCCCC(=O)Nc1ccc(S(=O)(=O)Nc2nnc(CC(=O)O)s2)cc1, the IC50 (BXPC-3 [1]) is reported as > 300 µM.

CCCCCCCCCC(=O)Nc1ccc(S(=O)(=O)Nc2nnc(CC)s2)cc1 gave an IC50 (BXPC-3 [1]) of 146 µM.

For CCCCCCCCCCCCc1cccc(S(=O)(=O)Nc2nncs2)c1, the IC50 (BXPC-3 [1]) was 71 µM and the inhibition (BXPC-3 [2]) was “inactive”.

CC(=O)Nc1ccc(S(=O)(=O)Nc2nnc(C)s2)cc1 was tested, and the IC50 (BXPC-3 [1]) was > 300 µM.

Cc1nnc(NS(=O)(=O)c2ccc(N)cc2)s1 [SULFAMETHIZOLE] was tested, and the IC50 (BXPC-3 [1]) was > 300 µM.

From ChEMBL document CHEMBL1681784, “Development of sulfonamide AKT PH domain inhibitors” (Bioorg Med Chem, 2011)
